Measurements from ChEMBL document CHEMBL5357072, “Structural Modification of Noscapine via Photoredox/Nickel Dual Catalysis for the Discovery of S-Phase Arresting Agents” (ACS Med Chem Lett, 2024).

Columns and labels:
[1] = tested on: MOLM-13; assay: Antiproliferative activity against human MOLM-13 cells assessed as inhibition of cell growth incubated for 48 hrs by CCK8 assay; type: functional, cell-based; conditions: MOLM-13, 48 h
In short: (§1)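 CCK-8 growth-inhibition assay in the malignant haematological lines MOLM-13, NB4 and Jeko-1 and in normal PBMC. Cells were treated across a range of doses and IC50 taken as the half-maximal growth-inhibitory concentration. Data are mean ± SD of triplicate samples, and experiments were repeated at least three times.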

[2] = tested on: NB-4; assay: Antiproliferative activity against human NB4 cells assessed as inhibition of cell growth incubated for 48 hrs by CCK8 assay; type: functional, cell-based; conditions: NB-4, 48 h; in short: as §1
[3] = tested on: JeKo-1; assay: Antiproliferative activity against human JeKo-1 cells assessed as inhibition of cell growth incubated for 48 hrs by CCK8 assay; type: functional, cell-based; conditions: JeKo-1, 48 h; in short: as §1
[4] = tested on: U-251; assay: Antiproliferative activity against human U-251 cells assessed as cell growth inhibition at 10 uM incubated for 48 hrs by CCK8 assay relative to control; type: functional; conditions: read-out: GI
In short: (§2)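 Single-concentration screen of six cancer cell lines. Cells were exposed to 10 μM compound and growth was measured by CCK-8 assay. Results are reported as inhibition rate at 10 μM.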

[5] = tested on: HeLa; assay: Antiproliferative activity against human HeLa cells assessed as cell growth inhibition at 10 uM incubated for 48 hrs by CCK8 assay relative to control; type: functional; conditions: read-out: GI; in short: as §2
[6] = tested on: JeKo-1; assay: Antiproliferative activity against human JeKo-1 cells assessed as cell growth inhibition at 10 uM incubated for 48 hrs by CCK8 assay relative to control; type: functional; conditions: read-out: GI; in short: as §2
[7] = tested on: MOLM-13; assay: Antiproliferative activity against human MOLM-13 cells assessed as cell growth inhibition at 10 uM incubated for 48 hrs by CCK8 assay relative to control; type: functional; conditions: read-out: GI; in short: as §2
[8] = tested on: A549; assay: Antiproliferative activity against human A549 cells assessed as cell growth inhibition at 10 uM incubated for 48 hrs by CCK8 assay relative to control; type: functional; conditions: read-out: GI; in short: as §2
[9] = tested on: NB-4; assay: Antiproliferative activity against human NB4 cells assessed as cell growth inhibition at 10 uM incubated for 48 hrs by CCK8 assay relative to control; type: functional; conditions: read-out: GI; in short: as §2

| Compound | IC50 [1] | IC50 [2] | IC50 [3] | inhibition of growth at 10 µM [4] | inhibition of growth at 10 µM [5] | inhibition of growth at 10 µM [6] | inhibition of growth at 10 µM [7] | inhibition of growth at 10 µM [8] | inhibition of growth at 10 µM [9] |
| --- | --- | --- | --- | --- | --- | --- | --- | --- | --- |
| COc1ccc2c(c1OC)C(=O)O[C@@H]2[C@H]1c2c(c(CC3CN(C(=O)OCc4ccccc4)C3)c3c(c2OC)OCO3)CCN1C | 4.37 µM | 10.7 µM | 5.11 µM | – | – | – | – | – | – |
| COc1ccc2c(c1OC)C(=O)O[C@@H]2[C@H]1c2c(c(CC3CC3)c3c(c2OC)OCO3)CCN1C(=O)OC(C)(C)C | – | – | – | < 5% | < 5% | < 5% | 43.6% | < 5% | 8.2% |
| CCC(C)Cc1c2c(c(OC)c3c1OCO3)[C@H]([C@H]1OC(=O)c3c1ccc(OC)c3OC)N(C(=O)OC(C)(C)C)CC2 (stereo partly drawn) | – | – | – | < 5% | 6.92% | 24% | 51.2% | < 5% | 9.33% |
| COc1ccc2c(c1OC)C(=O)O[C@@H]2[C@H]1c2c(c(CC3(F)CN(C(=O)OC(C)(C)C)C3)c3c(c2OC)OCO3)CCN1C(=O)OC(C)(C)C | – | – | – | < 5% | 8.57% | 43.9% | 61.5% | < 5% | 42.5% |
| COc1ccc2c(c1OC)C(=O)O[C@@H]2[C@H]1c2c(c(CC3CN(C(=O)OC(C)(C)C)C3)c3c(c2OC)OCO3)CCN1C(=O)OC(C)(C)C | – | – | – | < 5% | < 5% | 48% | 59% | 10.6% | 63.1% |
| COc1ccc2c(c1OC)C(=O)O[C@@H]2[C@H]1c2c(c(CC3CCCN3C(=O)OC(C)(C)C)c3c(c2OC)OCO3)CCN1C(=O)OC(C)(C)C (stereo partly drawn) | – | – | – | < 5% | 8.57% | 15.7% | 48.1% | < 5% | 29.7% |
| COc1ccc2c(c1OC)C(=O)O[C@@H]2[C@H]1c2c(c(CC3CCCO3)c3c(c2OC)OCO3)CCN1C(=O)OC(C)(C)C (stereo partly drawn) | – | – | – | 29.8% | 24.7% | 15.6% | 44.9% | < 5% | 7.48% |
| COc1ccc2c(c1OC)C(=O)O[C@@H]2[C@H]1c2c(c(CC3CCN(C(=O)OC(C)(C)C)C3)c3c(c2OC)OCO3)CCN1C(=O)OC(C)(C)C (stereo partly drawn) | – | – | – | < 5% | < 5% | 7.92% | 52.5% | < 5% | 23.2% |
| COc1ccc2c(c1OC)C(=O)O[C@@H]2[C@H]1c2c(c(C3CC4CCC3C4)c3c(c2OC)OCO3)CCN1C(=O)OC(C)(C)C (stereo partly drawn) | – | – | – | < 5% | < 5% | < 5% | 48.6% | < 5% | 15% |
| COc1ccc2c(c1OC)C(=O)O[C@@H]2[C@H]1c2c(c(C3CCN(C(=O)OC(C)(C)C)C3)c3c(c2OC)OCO3)CCN1C(=O)OC(C)(C)C (stereo partly drawn) | – | – | – | < 5% | < 5% | 14.9% | 54.8% | 17.7% | 22.1% |
| COc1ccc2c(c1OC)C(=O)O[C@@H]2[C@H]1c2c(c(CC3CCN3C(=O)OC(C)(C)C)c3c(c2OC)OCO3)CCN1C(=O)OC(C)(C)C (stereo partly drawn) | – | – | – | < 5% | < 5% | 12.9% | 43.2% | < 5% | 13.8% |
| COc1ccc2c(c1OC)C(=O)O[C@@H]2[C@H]1c2c(c(CCCc3ccccc3)c3c(c2OC)OCO3)CCN1C(=O)OC(C)(C)C | – | – | – | < 5% | < 5% | 13.7% | 63.2% | < 5% | 25.1% |
| CCCCc1c2c(c(OC)c3c1OCO3)[C@H]([C@H]1OC(=O)c3c1ccc(OC)c3OC)N(C(=O)OC(C)(C)C)CC2 | – | – | – | < 5% | < 5% | 11.4% | 48.6% | < 5% | 10% |
| COc1ccc2c(c1OC)C(=O)O[C@@H]2[C@H]1c2c(c(C3CCCC3)c3c(c2OC)OCO3)CCN1C(=O)OC(C)(C)C | – | – | – | < 5% | < 5% | 5.81% | 40% | < 5% | 11.6% |
| COc1ccc2c(c1OC)C(=O)O[C@@H]2[C@H]1c2c(c(C34C[C@H]5C[C@H](C3)C[C@@H](C4)C5)c3c(c2OC)OCO3)CCN1C(=O)OC(C)(C)C | – | – | – | < 5% | < 5% | < 5% | 17.6% | < 5% | < 5% |
| COc1ccc2c(c1OC)C(=O)O[C@@H]2[C@H]1c2c(c(C3CN(C(=O)OC(C)(C)C)C3)c3c(c2OC)OCO3)CCN1C(=O)OC(C)(C)C | – | – | – | < 5% | < 5% | 17.6% | 49.7% | < 5% | 30.1% |
| COc1ccc2c(c1OC)C(=O)O[C@@H]2[C@H]1c2c(c(C3CCN(C(=O)OC(C)(C)C)CC3)c3c(c2OC)OCO3)CCN1C(=O)OC(C)(C)C | – | – | – | < 5% | 17.5% | 22.3% | 62.9% | 14.7% | 21.2% |
| COc1ccc2c(c1OC)C(=O)O[C@@H]2[C@H]1c2c(c(CCCNC(=O)OC(C)(C)C)c3c(c2OC)OCO3)CCN1C(=O)OC(C)(C)C | – | – | – | < 5% | < 5% | 10.6% | 48.2% | < 5% | 28.9% |
| COc1ccc2c(c1OC)C(=O)O[C@@H]2[C@H]1c2c(c(C3CCCCCC3)c3c(c2OC)OCO3)CCN1C(=O)OC(C)(C)C | – | – | – | 20.5% | < 5% | 10.3% | 39.4% | < 5% | < 5% |
| COc1ccc2c(c1OC)C(=O)O[C@@H]2[C@H]1c2c(c(CC3CCN(C(=O)OC(C)(C)C)CC3)c3c(c2OC)OCO3)CCN1C(=O)OC(C)(C)C | – | – | – | < 5% | < 5% | 22.7% | 58.1% | < 5% | 37.3% |
| COc1ccc2c(c1OC)C(=O)O[C@@H]2[C@H]1c2c(c(C3CCOC3)c3c(c2OC)OCO3)CCN1C(=O)OC(C)(C)C (stereo partly drawn) | – | – | – | 32.1% | < 5% | 20.8% | 43.6% | < 5% | 23.3% |
| COc1ccc2c(c1OC)C(=O)O[C@@H]2[C@H]1c2c(c(CCCCCC#N)c3c(c2OC)OCO3)CCN1C(=O)OC(C)(C)C | – | – | – | 19.1% | 16.1% | 19.9% | 46.3% | < 5% | 14.1% |
| COc1ccc2c(c1OC)C(=O)O[C@@H]2[C@H]1c2c(c(CC[Si](C)(C)C)c3c(c2OC)OCO3)CCN1C(=O)OC(C)(C)C | – | – | – | < 5% | < 5% | < 5% | 46.9% | < 5% | 21.9% |
| COc1ccc2c(c1OC)C(=O)O[C@@H]2[C@H]1c2c(c(C3COC3)c3c(c2OC)OCO3)CCN1C(=O)OC(C)(C)C | – | – | – | 12.3% | 14.9% | 13.3% | 11.7% | < 5% | 9.21% |
| COc1ccc2c(c1OC)C(=O)O[C@@H]2[C@H]1c2c(c(C3CC3)c3c(c2OC)OCO3)CCN1C(=O)OC(C)(C)C | – | – | – | < 5% | < 5% | 6.87% | 19.5% | < 5% | 7.63% |
| CCOP(=O)(CCc1c2c(c(OC)c3c1OCO3)[C@H]([C@H]1OC(=O)c3c1ccc(OC)c3OC)N(C(=O)OC(C)(C)C)CC2)OCC | – | – | – | < 5% | < 5% | 12.1% | 31.1% | < 5% | 6.64% |
